Assay results taken from ChEMBL document CHEMBL3576806, “Design and synthesis of novel arctigenin analogues for the amelioration of metabolic disorders” (ACS Med Chem Lett, 2015).
Active and inactive are the calls of the source. No cut-off for these calls is given here.

How the values were obtained:
[1] = tested on: L6; test: Increase in glucose uptake in rat L6 cells at 1.5 uM pre-treated with compound for 30 mins using 2-deoxy-D-[1,2-3H]glucose and measured after 2 hrs in presence of 3 uM (-)-arctigenin by liquid scintillation counting method; type: functional
Summary of the method: (§1)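 L6 myotubes exposed to compound for 2 h at 1.5, 3, 6, 12 or 24 μM; 2-deoxyglucose uptake expressed as fold over untreated control; 3 μM (−)-arctigenin run alongside as positive control; mean ± SEM of 3 independent experiments.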

[2] = tested on: L6; test: Ratio of glucose uptake in rat L6 cells at 1.5 uM after 2 hrs to glucose uptake in rat L6 cells at 1.5 uM after 2 hrs in presence of 3 uM (-)-arctigenin; type: functional
Summary of the method: (§2)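 Glucose uptake in L6 myotubes after 2 h compound exposure divided by uptake with the 3 μM (−)-arctigenin positive control run in parallel.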

[3] = tested on: L6; test: Increase in glucose uptake in rat L6 cells at 1.5 uM pre-treated with compound for 30 mins using 2-deoxy-D-[1,2-3H]glucose and measured after 2 hrs by liquid scintillation counting method; type: functional; summary of the method: as §1
[4] = tested on: L6; test: Induction of AMPK phosphorylation in rat L6 cells at 3 uM incubated for 2 hrs by Western blotting method; type: cell-based
Summary of the method: (§3)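 L6 myotubes treated 2 h at the stated concentrations; phosphorylated AMPK and phosphorylated ACC detected by immunoblot.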

[5] = tested on: L6; test: Induction of AMPK activation in rat L6 cells assessed as increase in ACC phosphorylation at 3 uM incubated for 2 hrs by Western blotting method; type: cell-based; summary of the method: as §3
[6] = tested on: L6; test: Induction of AMPK activation in rat L6 cells assessed as increase in ACC phosphorylation at 1.5 uM incubated for 2 hrs by Western blotting method; type: cell-based; summary of the method: as §3
[7] = tested on: L6; test: Induction of AMPK phosphorylation in rat L6 cells at 6 uM incubated for 2 hrs by Western blotting method; type: cell-based; summary of the method: as §3
[8] = tested on: L6; test: Induction of AMPK activation in rat L6 cells assessed as increase in ACC phosphorylation at 6 uM incubated for 2 hrs by Western blotting method; type: cell-based; summary of the method: as §3
[9] = tested on: L6; test: Induction of AMPK phosphorylation in rat L6 cells at 1.5 uM incubated for 2 hrs by Western blotting method; type: cell-based; summary of the method: as §3
[10] = tested on: L6; test: Increase in glucose uptake in rat L6 cells at 3 uM pre-treated with compound for 30 mins using 2-deoxy-D-[1,2-3H]glucose and measured after 2 hrs by liquid scintillation counting method; type: functional; summary of the method: as §1
[11] = tested on: L6; test: Increase in glucose uptake in rat L6 cells at 3 uM […] using 2-deoxy-D-[1,2-3H]glucose and measured after 2 hrs […] by liquid scintillation counting method; type: functional; summary of the method: as §1
[12] = tested on: L6; test: Ratio of glucose uptake in rat L6 cells at 3 uM after 2 hrs to glucose uptake in rat L6 cells at 3 uM after 2 hrs in presence of 3 uM (-)-arctigenin; type: functional; summary of the method: as §2
[13] = tested on: L6; test: Increase in glucose uptake in rat L6 cells at 6 umol/L pre-treated with compound for 30 mins using 2-deoxy-D-[1,2-3H]glucose and measured after 2 hrs by liquid scintillation counting method relative to control; type: functional; summary of the method: as §1
[14] = tested on: L6; test: Ratio of glucose uptake in rat L6 cells at 6 uM after 2 hrs to glucose uptake in rat L6 cells at 6 uM after 2 hrs in presence of 3 uM (-)-arctigenin; type: functional; summary of the method: as §2
[15] = tested on: L6; test: Increase in glucose uptake in rat L6 cells at 6 uM pre-treated with compound for 30 mins using 2-deoxy-D-[1,2-3H]glucose and measured after 2 hrs by liquid scintillation counting method; type: functional; summary of the method: as §1
[16] = tested on: L6; test: Increase in glucose uptake in rat L6 cells at 6 uM pre-treated with compound for 30 mins using 2-deoxy-D-[1,2-3H]glucose and measured after 2 hrs […] by liquid scintillation counting method; type: functional; summary of the method: as §1
[17] = tested on: L6; test: Increase in glucose uptake in rat L6 cells at 3 umol/L pre-treated with compound for 30 mins using 2-deoxy-D-[1,2-3H]glucose and measured after 2 hrs by liquid scintillation counting method relative to control; type: functional; summary of the method: as §1
[18] = tested on: L6; test: Ratio of glucose uptake in rat L6 cells at 12 uM after 2 hrs to glucose uptake in rat L6 cells at 12 uM after 2 hrs in presence of 3 uM (-)-arctigenin; type: functional; summary of the method: as §2
[19] = tested on: L6; test: Increase in glucose uptake in rat L6 cells at 12 uM pre-treated with compound for 30 mins using 2-deoxy-D-[1,2-3H]glucose and measured after 2 hrs by liquid scintillation counting method; type: functional; summary of the method: as §1
[20] = tested on: L6; test: Increase in glucose uptake in rat L6 cells at 12 uM pre-treated with compound for 30 mins using 2-deoxy-D-[1,2-3H]glucose and measured after 2 hrs […] by liquid scintillation counting method; type: functional; summary of the method: as §1
[21] = tested on: L6; test: Increase in glucose uptake in rat L6 cells at 0.75 uM to 3 uM pre-treated with compound for 30 mins using 2-deoxy-D-[1,2-3H]glucose and measured after 2 hrs by liquid scintillation counting method; type: functional, cell-based
[22] = Tmax in ob/ob mouse at 50 mg/kg, ip measured after 0.5 to 24 hrs; type: ADME, organism-based; conditions: in vivo
[23] = tested on: L6; test: Induction of fatty acid oxidation in rat L6 cells using [9,10-3H(N)]-palmitic acid incubated for 2 hrs in presence of AMPK inhibitor compound-C; type: functional, cell-based
Summary of the method: (§4)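 Fatty acid oxidation measured in L6 myotubes after compound treatment, also with compound C to block AMPK; mean ± SEM, n = 3 independent experiments.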

[24] = tested on: L6; test: Induction of fatty acid oxidation in rat L6 cells at 6 uM using [9,10-3H(N)]-palmitic acid incubated for 2 hrs; type: functional, cell-based; summary of the method: as §4
[25] = tested on: L6; test: Induction of depolarization of mitochondrial membrane potential in rat L6 cells incubated for 10 mins by fluorescence based assay; type: functional, cell-based
Summary of the method: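 L6 myotubes treated 10 min over a concentration series; mitochondrial membrane potential (Δψm) depolarization measured; mean ± SEM, n = 3 independent experiments.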

[26] = tested on: L6; test: Increase in glucose uptake in rat L6 cells pre-treated with compound for 30 mins using 2-deoxy-D-[1,2-3H]glucose and measured after 2 hrs in presence of 10 uM AMPK inhibitor compound-C by liquid scintillation counting method; type: functional, cell-based
Summary of the method: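 L6 myotube 2-deoxyglucose uptake after compound exposure, tested with and without the AMPK inhibitor compound C; mean ± SEM, n = 3 independent experiments.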

[27] = tested on: L6; test: Increase in glucose uptake in rat L6 cells at 24 uM pre-treated with compound for 30 mins using 2-deoxy-D-[1,2-3H]glucose and measured after 2 hrs by liquid scintillation counting method; type: functional; summary of the method: as §1
[28] = tested on: L6; test: Ratio of glucose uptake in rat L6 cells at 24 uM after 2 hrs to glucose uptake in rat L6 cells at 24 uM after 2 hrs in presence of 3 uM (-)-arctigenin; type: functional; summary of the method: as §2
[29] = tested on: L6; test: Increase in glucose uptake in rat L6 cells at 24 uM pre-treated with compound for 30 mins using 2-deoxy-D-[1,2-3H]glucose and measured after 2 hrs […] by liquid scintillation counting method; type: functional; summary of the method: as §1

Compound: COc1ccc(C[C@H]2C(=O)OC[C@@H]2Cc2ccc(OC)c(OC)c2)cc1
- Activity [1]: 182.1%
- Ratio [2]: 0.595
- Activity [3]: 108.4%

Compound: COc1ccc(C[C@@H]2COC(=O)[C@H]2Cc2ccc(Cl)cc2)cc1OC
- Activity [4]: inactive
- Activity [5]: inactive
- Activity [6]: inactive
- Activity [7]: inactive
- Activity [1]: 208.9%
- Activity [8]: inactive
- Ratio [2]: 0.494
- Activity [9]: inactive
- Activity [3]: 103.1%

Compound: COc1ccc(C[C@H]2COC(=O)[C@@H]2Cc2ccc(O)c(O)c2)cc1OC
- Activity [10]: 243.2%
- Activity [11]: 238.9%
- Ratio [12]: 1.018

Compound: COc1cc(C[C@H]2COC[C@@H]2Cc2ccc(OC)c(OC)c2)ccc1O
- fold change (FC) [13]: 1.31

Compound: COc1ccc(C[C@H]2COC(=O)[C@@H]2Cc2ccc(Br)cc2)cc1OC
- Ratio [14]: 0.654
- Activity [15]: 176%
- Activity [16]: 269.2%

Compound: COc1cc(C[C@H]2C(=O)OC[C@@H]2Cc2ccc3c(c2)OCO3)ccc1O
- Activity [1]: 265.3%
- Ratio [2]: 0.496
- Activity [3]: 131.7%

Compound: COc1ccc(C[C@H]2COC(=O)[C@@H]2Cc2cccc(Cl)c2)cc1OC
- Activity [10]: 114.8%
- Activity [11]: 212.4%
- Ratio [12]: 0.54

Compound: COc1cc(C[C@H]2C(=O)CC[C@@H]2Cc2ccc(OC)c(OC)c2)ccc1O
- fold change (FC) [17]: 2.08

Compound: COc1ccc(C[C@H]2COC(=O)[C@@H]2Cc2ccccc2O)cc1OC
- Activity [1]: 237.6%
- Ratio [2]: 0.579
- Activity [3]: 137.6%

Compound: COc1ccc(C[C@H]2COC(=O)[C@@H]2Cc2ccc(OC)c(OC)c2)cc1OC
- Activity [10]: 137.1%
- Activity [11]: 237.6%
- Ratio [12]: 0.577

Compound: COc1ccc(C[C@H]2COC(=O)[C@@H]2Cc2ccc(O)cc2)cc1OC
- Ratio [18]: 0.895
- Activity [19]: 179.5%
- Activity [20]: 200.6%

Compound: COc1ccc(C[C@H]2C(=O)OC[C@@H]2Cc2ccc(OC)c(OC)c2)cc1O
- Activity [1]: 188.9%
- Ratio [2]: 0.531
- Activity [3]: 100.4%

Compound: COc1ccc(C[C@H]2COC(=O)[C@@H]2Cc2ccccc2Cl)cc1OC
- Activity [10]: 112.4%
- Activity [11]: 206.4%
- Ratio [12]: 0.545

Compound: COc1cccc(C[C@H]2COC(=O)[C@@H]2Cc2ccc(O)c(OC)c2)c1
- Activity [1]: 241%
- Ratio [2]: 0.503
- Activity [3]: 121.2%

Compound: COc1cc(C[C@H]2C(=O)OC[C@@H]2Cc2cc(OC)c(OC)c(OC)c2)ccc1O
- Ratio [14]: 0.551
- Activity [15]: 128.8%
- Activity [16]: 233.9%

Compound: COc1ccc(C[C@H]2COC(=O)[C@@H]2Cc2ccc(C#N)cc2)cc1OC
- Activity [10]: 136.7%
- Activity [11]: 258.7%
- Ratio [12]: 0.528

Compound: COc1cc(CC2C(=O)OCC2Cc2ccc(OC)c(OC)c2)ccc1O (racemic)
- Activity [21]: Dose-dependent effect
- Activity [4]: Active
- Tmax [22]: 30 min
- Activity [5]: Active
- Activity [23]: inactive
- Activity [6]: Active
- Activity [24]: Active
- fold change (FC) [17]: 1.62
- Activity [25]: Dose-dependent effect
- Activity [26]: inactive
- Activity [9]: Active

Compound: COc1ccc(C[C@H]2COC(=O)[C@@H]2Cc2ccc(O)c(OC)c2)cc1
- Activity [27]: 235.1%
- Ratio [28]: 0.896
- Activity [29]: 262.4%

Compound: COc1ccc(C[C@H]2COC(=O)[C@@H]2Cc2ccc(Cl)cc2)cc1OC
- Ratio [14]: 1.03
- Activity [4]: Active
- Activity [15]: 191.1%
- Activity [5]: Active
- Activity [6]: Active
- Activity [7]: Active
- Activity [8]: Active
- Activity [16]: 185.5%
- Activity [9]: Active

Compound: COc1ccc(C[C@H]2COC(=O)[C@@H]2Cc2ccc(F)cc2)cc1OC
- Activity [1]: 239.6%
- Ratio [2]: 0.486
- Activity [3]: 116.4%

Compound: COc1ccc(C[C@H]2COC(=O)[C@@H]2Cc2ccc(N)cc2)cc1OC
- Activity [10]: 126.6%
- Activity [11]: 205.4%
- Ratio [12]: 0.616

Compound: COc1cc(C[C@H]2C(=O)OC[C@@H]2Cc2ccc(OC)c(OC)c2)ccc1O [ARCTIGENIN]
- Activity [21]: Dose-dependent effect
- fold change (FC) [17]: 1.75

Compound: COc1ccccc1C[C@H]1C(=O)OC[C@@H]1Cc1ccc(OC)c(OC)c1
- Activity [10]: 97.4%
- Activity [11]: 190.1%
- Ratio [12]: 0.512

Compound: COc1ccc(C[C@H]2COC(=O)[C@@H]2Cc2cccc(O)c2)cc1OC
- Activity [27]: 180.3%
- Ratio [28]: 0.828
- Activity [29]: 217.8%

Compound: COc1cccc(C[C@H]2C(=O)OC[C@@H]2Cc2ccc(OC)c(OC)c2)c1
- Ratio [18]: 0.564
- Activity [19]: 119.2%
- Activity [20]: 211.3%
